# High-throughput results from PubChem BioAssay.
# The list is not random: actives were taken first. Their share in the collection is about 3.7%.
# Kir21 block: inhibitors of mouse Kir2.1 inward-rectifier potassium channel; P35561; HEK293-Kir2.1, FluxOR thallium flux fluorescence; active compounds read low; B-score at 10 µM; 0.85% of 310,000 active; AID 1672;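 active means fluorescence ratio B-score at or below minus 3 SD of library scores, with starting-brightness B-score within 2 SD, cut at about -4.2 in these data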;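 further: channel flux triggered by added potassium and thallium sulfate stimulus; B-score of peak minus minimum fluorescence over baseline after thallium stimulus; more negative B-score means stronger Kir2.1 block with less thallium influx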
# KCNQ1 act: potentiators or activators of human KCNQ1 potassium channel | AID 2648 | B-score at 10 µM | CHO-K1 KCNQ1, thallium flux FluxOR fluorescence; active compounds read high | 0.35% of 310,000 active | P51787;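 active means fluorescence ratio B-score, a plate-corrected score, at least three library SD, with initial intensity B-score within 5 SD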
#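 Assay system: CHO-K1 cells stably expressing KCNQ1; Medium: assay buffer with matched DMSO; Also added: K+/Tl+ depolarizing stimulus; Dosing: single dose; Timing: dye 90 min, compound 20 min, room temperature; Measured by: kinetic FluxOR thallium fluorescence, 10-s 1-Hz baseline, 110-s post-stimulus read; Read-out: peak-minus-minimum fluorescence over initial fluorescence, negative-control normalized, B-scored.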
# KCNQ1 inh: human KCNQ1 channel inhibition; CHO-K1 KCNQ1, FluxOR thallium flux fluorescence; active compounds read high; B-score at 10 µM; 1.3% of 310,000 active; AID 2642;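 active means compounds whose thallium flux B-score, printed positive for inhibition, exceeds three library SD while starting fluorescence stays within three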;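 further: channel opened by potassium depolarization with thallium stimulus after 20 min compound exposure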
# KCNK3 block: human KCNK3 channel inhibition, primary screen | CHO-KCNK3 thallium flux, FluxOR fluorescence; active compounds read low | B-score at 10 µM | 0.84% of 340,000 active | AID 602410 | O14649;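 active means B-score under library mean minus 4 SD, starting fluorescence ratio at most library mean plus 5 SD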;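 further: more negative B-score means stronger inhibition of thallium flux through KCNK3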
# KCNK9 block: human KCNK9 channel inhibition | HEK293 KCNK9, FluxOR thallium flux fluorescence; active compounds read low | AID 488922 | Q9NPC2 | B-score at 10 µM | 1.2% of 310,000 active;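 active means ratio B-score over 3 SD below the library mean, with starting fluorescence within 5 SD of its mean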;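 further: negative B-score means less thallium flux so channel inhibition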
# hERG protect: shields human hERG channel from block by proarrhythmic agents; activation (rescue from dofetilide block), less the hit threshold, % at 10 µM; 0.51% of 310,000 active; CHO-hERG, FluxOR thallium flux, dofetilide IC70 present; AID 1511;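 active means activation above the mean of controls blocked by dofetilide plus 5 SD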;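 further: thallium influx through hERG after potassium depolarization seen as dye fluorescence rise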
# KCNK9 inh conf: confirmation of human KCNK9 potassium channel inhibitors; shares compounds with KCNK9 block; HEK293 KCNK9 cells, FluxOR thallium flux fluorescence; inhibition, % at 10 µM; 43% of 4,900 active; AID 492992;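 active means thallium signal inhibited by more than 5 SD of the compound-free buffer control wells, on both duplicate plates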;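 further: 0% = assay buffer control wells without compound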
# Kir2-1 spec: tests whether KCNK9 modulators also affect mouse Kir2.1; shares compounds with KCNK9 block; Kir2.1 cells, FluxOR thallium flux fluorescence; inhibition, % at 10 µM; 4% of 4,900 active;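 active means thallium signal drop more than 5 SD beyond the mean of the no-compound control wells, seen in both duplicate plates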;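 further: signal is fluorescence rise after thallium addition divided by baseline fluorescence; plate controls were assay buffer only for no effect and full block by chlorpromazine control for full effect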
# KCNK9 uninduced: second counter-screen for KCNK9 modulators: effect in non-induced cells; shares compounds with KCNK9 block; non-induced KCNK9-HEK293, FluxOR thallium flux; inhibition, % at 10 µM; 40% of 4,900 active; AID 492997;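 active means thallium signal drop beyond 5 SD of the untreated control mean, on both duplicate plates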;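 further: plate controls were buffer only IC0 wells for no effect and SID17386958 at its maximal inhibitory level for full effect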
# The depositor's hits bear a star; i = inactive; / = no result given.
SMILES,Kir21 block,KCNQ1 act,KCNQ1 inh,KCNK3 block,KCNK9 block,hERG protect,KCNK9 inh conf,Kir2-1 spec,KCNK9 uninduced
CN(C)C(CNc1ncnc2sc3c(c12)CCCCC3)c1ccco1 (centres undefined),-0.67,i,i,i,i,-4,i,i,i
CCOC(=O)[C@@H]1[C@H]2COc3cc(OC)ccc3[C@H]2N2C(=O)N(c3cccc(F)c3)C(=O)[C@@]12C,/,/,/,i,/,/,/,/,/
CC(C)c1ccc(S(=O)(=O)N2CCC(C(=O)NCc3ccco3)CC2)cc1,/,/,/,i,/,/,/,/,/
COc1ccc(OC)c(/C=C/C(=O)N2CCN(S(=O)(=O)c3ccc(C)cc3C)CC2)c1,/,/,/,i,/,/,/,/,/
O=C(NCc1cccnc1)c1cc(Sc2cccc(Cl)c2)nc2ccccc12,-2,i,i,i,-8.2*,-9,36%*,i,i
CCc1nc(C)cn1S(=O)(=O)c1ccc(Cl)c(Cl)c1Cl,-2.5,i,i,i,i,-17,/,/,/
CCOc1ccc(S(=O)(=O)NC2CC2)cc1,0.41,i,i,i,i,3,/,/,/
COc1ccc(-c2ccc(OC)c([C@H]3[C@H]4C=CC[C@@H](C)[C@@H]4C(=O)N3Cc3ccccc3)c2)cc1OC,-0.93,i,i,i,i,-15,i,i,i
c1ccc(-c2csc(NC3CCCCC3)n2)cc1,-0.64,i,i,i,i,-6,i,i,i
Cc1cc(C)c(C#N)c(SCC(=O)N(C)C2CCCCC2)n1,-0.22,i,i,i,i,-11,/,/,/
N#Cc1cccc(NS(=O)(=O)c2ccccc2Cl)c1,/,/,/,i,/,/,/,/,/
Cc1cccc(OCCCCCn2ccnc2)c1C,-1.3,i,i,i,i,-8,i,i,i
COc1ccc(C(=O)C2CCCN(C(=O)c3cccnc3OC)C2)c(C)c1 (centres undefined),2.5,i,i,i,i,-12,i,i,i
CCN(CC)CCn1c(N)cc(=O)[nH]c1=O,-0.05,i,i,i,i,-7,/,/,/
CC(Sc1ccc(S(=O)(=O)N2CCOCC2)cn1)c1ccccc1Cl (centres undefined),/,/,/,i,/,/,/,/,/
CCCCNC(=O)Nc1ccccc1CC,-0.17,i,i,i,i,1,/,/,/
CN(C)CC/C=C1\c2ccccc2Sc2cc(F)c(Cl)cc21,-4.8*,i,i,i,i,-18,i,49%*,i
CC(=O)c1ccc(N(CC(=O)NC2CCCCC2)C(=O)CNC(=O)c2cccs2)cc1,0.09,i,i,i,i,-4,/,/,/
CCOC(=O)COc1ccc(/C=C2/SC(=Nc3ccccc3)N(Cc3cccnc3)C2=O)cc1OC,1.3,i,i,i,i,-13,i,i,i
Cc1cccc(Nc2nc(NCc3ccco3)c3ccccc3n2)c1,-14*,i,10*,i,-8.1*,-25,49%*,86%*,i
CCOC(=O)c1cc(-c2ccc(OC)cc2F)nc2c1c(C)nn2CCC#N,2,i,6*,i,-11*,-8,54%*,i,34%*
O=Cc1ccc(N2CCCC2)c(F)c1,-0.04,i,i,i,i,-6,/,/,/
O=C(/C=C/c1ccco1)Oc1cc(Br)cc(/C=N/NC(=O)c2ccccc2O)c1,-0.61,i,i,i,-14*,-11,76%*,i,38%*
CC1CCC(C(C)C)C(OC(=O)C[n+]2cc(-c3ccc(Cl)cc3)n3c2CCC3)C1 (centres undefined),-1.9,i,i,i,-13*,-22,48%*,44%*,i
CC(NC(=O)CCCCCN1C(=O)c2ccccc2C1=O)c1ccc2c(c1)CCCC2 (centres undefined),-0.88,i,i,i,i,-4,i,i,i
SMILES,Kir21 block,KCNQ1 act,KCNQ1 inh,KCNK3 block,KCNK9 block,hERG protect,KCNK9 inh conf,Kir2-1 spec,KCNK9 uninduced
CCN(CC)c1nc(SCC(=O)O)nc(N(CC)CC)n1,1,i,i,i,i,-17,/,/,/
COC(=O)c1sccc1NC(=S)N1CC(C)CC(C)C1 (centres undefined),0,i,i,i,i,-1,i,i,28%*
CCCOc1cccc(C(=O)NC(=S)Nc2cccc(C(F)(F)F)c2)c1,-0.14,i,i,i,i,-3,i,i,i
CC(NCC(=O)NC(=O)NC1CCCC1)c1ccc(Cl)cc1Cl (centres undefined),-1.7,i,i,i,i,-13,i,i,i
Nc1ccn(C2OC(COP(=O)(O)O)C(O)C2O)c(=O)n1 (centres undefined),/,/,/,i,/,/,/,/,/
NC1=NC(c2ccc(F)cc2)n2c(nc3ccccc32)N1 (centres undefined),-1.6,i,i,i,i,-8,/,/,/
Cc1cccc(CN2CCN(C(=O)c3cccc4ccccc34)CC2)c1,-0.7,i,i,i,i,-9,i,i,i
COc1ccc(NC(=O)CCc2nc3ccccc3c(=O)[nH]2)cc1S(=O)(=O)N1CCCCC1,/,/,/,i,/,/,/,/,/
COc1ccccc1CNS(=O)(=O)c1ccc(N2CCCC2)cc1Br,/,/,/,i,/,/,/,/,/
O=S(=O)(c1ccccc1)N1N=C(c2ccccc2)CC1c1ccccc1F (centres undefined),1.1,i,i,i,i,-13,/,/,/
O=C(N/N=C/c1c[nH]c2ccccc12)c1sc2ccccc2c1Cl,-0.03,i,i,i,i,-9,/,/,/
COc1ccccc1CN(C)CC(=O)Nc1ccc(Cl)cc1C(F)(F)F,-3.5,i,i,i,-14*,-10,49%*,i,42%*
O=C(COc1ccc(Cl)cc1Cl)OCC(=O)N1CCCc2ccccc21,0.97,i,i,i,i,-2,/,/,/
C[C@@]12C(=O)Nc3cc(Cl)ccc3C(=O)N1[C@H]1c3cc(Br)ccc3OC[C@@H]1[C@@H]2c1ccccc1,/,/,/,i,/,/,/,/,/
COc1ccc(CCC(=O)N2CCCC(Nc3ccc(OC)cc3)C2)cc1 (centres undefined),-3.1,i,i,i,i,-4,i,i,i
